# High-throughput results from PubChem.
# Most compounds without a hit are left out; they make up all but 5.2% or so of the library.
# ALR inh – blocks human ALR sulfhydryl oxidase activity. P55789. purified ALR, DTT oxidation, H2O2 HRP-luminol luminescence. inhibition, % (test concentration not listed). 290,000 tested, 3.8% active. AID 485317;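 active means mean replicate inhibition above about 79%, with every replicate also reaching it, limit read from the data; inconclusive means only one of the two criteria met; inactive means mean below limit and not every replicate reaching it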
# Target sequence (P55789 whole entry, looked up): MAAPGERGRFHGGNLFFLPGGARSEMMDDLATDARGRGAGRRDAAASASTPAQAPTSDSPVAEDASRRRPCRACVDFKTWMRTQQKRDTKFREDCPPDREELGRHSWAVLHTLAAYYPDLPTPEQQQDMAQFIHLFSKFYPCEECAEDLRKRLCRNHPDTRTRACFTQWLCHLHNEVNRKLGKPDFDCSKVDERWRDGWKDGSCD
# NS3 helicase inh – inhibitors of Hepatitis C virus NS3 helicase. NS3 helicase DNA unwinding, Cy5 molecular beacon fluorescence. AID 1800. inhibition, % at 10.9 µM. 290,000 tested, 0.56% active;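 active means inhibition above the mean of all tested compounds plus 3 SD, set per campaign, cut at about 35% in these data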;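 further: 0% = DMSO wells and 100% = thioflavine S control wells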
#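 Test system: hepatitis C virus NS3 helicase domain fragment enzyme. Also added: annealed dual-labelled DNA beacon duplex, ATP-started. Timing: 60 min unwinding reaction at 25 °C after ATP addition. Technique: Cy5 fluorescence. Measure: % inhibition of unwinding.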
# ZTA DNA inh – counter-screen for EBNA-1 inhibitors: inhibitors of Epstein-Barr virus ZTA. P03206. ZTA-DNA binding, fluorescence polarization. inhibition, % at 11 µM. 320,000 tested, 0.15% active; in the data active means inhibition above about 33%
# Target sequence (P03206 whole entry, looked up): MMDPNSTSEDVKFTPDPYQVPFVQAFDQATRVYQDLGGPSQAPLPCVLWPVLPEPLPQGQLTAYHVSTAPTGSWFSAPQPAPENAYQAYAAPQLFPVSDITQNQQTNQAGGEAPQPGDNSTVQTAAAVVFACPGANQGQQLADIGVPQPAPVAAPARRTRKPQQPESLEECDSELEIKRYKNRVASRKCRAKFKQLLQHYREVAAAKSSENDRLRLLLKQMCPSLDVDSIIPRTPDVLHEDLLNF
# M18AAP inhibitor – blocks P. falciparum M18 aspartyl aminopeptidase. recombinant PfM18AAP, H-Glu-NHMec fluorogenic cleavage. inhibition, % at 7.35 µM. 290,000 tested, 1.2% active;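 active means inhibition above the campaign mean inhibition over all tested compounds plus 3 SD, cut at about 28% in these data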;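 further: 0% = plate median of test compound wells and 100% = 2 mM ZnCl2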
# HCV core dimer – blocks dimerization of HCV core protein | inhibition, % at 5 µM | 300,000 tested, 0.33% active | TR-FRET GST/Flag-core106 dimerization, 1536-well;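 active means inhibition above the mean of all tested compounds plus 3 SD, set per screening campaign, cut at about 45% in these data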
#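 Assay system: Tagged HCV core106 pair (GST and Flag) | Buffer or medium: KF-containing HEPES buffer, pH 7.45, DTT, CHAPS, BSA | Also added: Eu donor and XL665 acceptor anti-tag antibodies | Dosing: One concentration, 5 µM, in 0.5% DMSO | Timing: 4 h at 22.5 °C | Technique: TR-FRET 671 and 617 nm emission | Repeats: Singlicate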
# EBNA-1 inh – blocks EBNA-1 binding to DNA. EBNA-1 DNA binding, fluorescence polarization. inhibition, % at 14.8 µM. 300,000 tested, 0.34% active; in the data active means inhibition above about 28%
# NS3 hel confirm – HCV NS3 helicase inhibition, confirmation assay; shares compounds with NS3 helicase inh; NS3 helicase DNA unwinding, Cy5 molecular beacon fluorescence; inhibition, % at 10.9 µM; 1,600 tested, 31% active; AID 1943;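 active means inhibition above the mean of all tested compounds plus 3 SD, cutoff set per campaign, cut at about 36% in these data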
# DNA FID counter – intercalator displacement, NS3 helicase counter-screen. DNA fluorescent intercalator displacement, fluorescence. inhibition, % at 7.9 µM. AID 1945. shares compounds with NS3 helicase inh. 1,600 tested, 4% active; in the data active means inhibition above about 37%;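 further: 0% = vehicle and 100% = reference compound; higher means more displacement of ethidium bromide from the DNA hairpin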
# An asterisk follows results filed as active; ? = inconclusive; / = no result shown.
SMILES,ALR inh,NS3 helicase inh,ZTA DNA inh,M18AAP inhibitor,HCV core dimer,EBNA-1 inh,NS3 hel confirm,DNA FID counter
O=C(O)CCCN1C(=O)/C(=C/C=C/c2ccco2)SC1=S,?,73*,88*,26,75*,45*,76*,4
CN(Cc1nccn1C)C(=O)CC1C(=O)NCCN1Cc1ccc(F)cc1Cl (centres undefined),-2,-6,-4,15,-5,10,/,/
Cc1ccc(-n2nc(C)c3c2OC(N)=C(C#N)C3c2ccoc2)cc1 (centres undefined),24,45*,24,18,0,9,-18,18
CC(=O)C1=C(C)NC(SCc2cccc3ccccc23)=C(C#N)C1c1ccco1 (centres undefined),99*,38*,0,10,5,-9,-4,-3
CCOc1ccc(N2C(=O)CC(Sc3nc(CC(C)C)ccc3C#N)C2=O)cc1 (centres undefined),35,39*,1,-1,23,-10,65*,-12
COc1ccc(Cl)cc1NC(=O)C(C)OC(=O)C1=NNC(=O)CC1 (centres undefined),-2,/,4,/,/,/,/,/
CC(/C=C1\SC(=S)N(CCCC(=O)Nc2ccc(C(=O)O)c(O)c2)C1=O)=C\c1ccccc1,97*,73*,23,-31,20,18,73*,69*
Cc1ccc(-n2ncc(C#N)c2/N=C/N2CCCCCC2)cc1,-6,101*,6,8,8,-1,1,-38
COc1ccc(S(=O)(=O)N2CCc3ccccc32)cc1C(=O)N1CCOCC1,/,/,9,/,-5,4,/,/
CC(C)(C)NC(=O)CN(C(=O)CCC(=O)Nc1nccs1)c1cccc(C(F)(F)F)c1,-4,-1,1,0,4,3,/,/
O=c1nc(/C=C/c2cccn2-c2ccc([N+](=O)[O-])cc2)cc(C(F)(F)F)[nH]1,-15,64*,3,7,61*,12,-4,0
Cc1ccc(/C=N/n2c(-c3ccccc3)n[nH]c2=S)cc1,-6,0,-11,16,2,3,/,/
Cc1ccc(/C=N/n2c(-c3ccco3)n[nH]c2=S)cc1,63,3,-3,14,1,-12,/,/
O=c1cc(-c2ccco2)nc(SCc2cccc(Cl)c2)[nH]1,/,45*,-3,4,4,-13,9,-9
COCCn1c(-c2ccc3ccccc3c2)nc2c1c(=O)[nH]c(=O)n2CC(C)C,-5,16,12,0,8,6,/,/
O=C(O)c1cccnc1SCc1cccc(Br)c1,24,38*,6,-7,-3,11,-13,27
COc1ccc(NC(=O)CCCCC(=O)Nc2ccc(OC)cc2OC)c(OC)c1,-13,/,-3,/,8,-1,/,/
O=C(CN1C(=O)CSc2ccc(S(=O)(=O)N3CCOCC3)cc21)NCc1ccc(F)cc1,0,1,10,6,6,5,/,/
COc1ccc(C(=O)NCCc2nnc3ccc(SCC(=O)N4CCCCC4)nn23)cc1,3,-10,13,0,-1,-3,/,/
Cc1ccc(NC(=O)CSc2nc(O)cc(=O)n2-c2ccc(C)cc2)cc1,100*,48*,-16,0,10,-4,36*,-18
S=c1nc(COc2ccccc2)[nH]c2ccccc12,18,42*,9,16,31,-35,-12,3
CCOC(=O)Cc1csc(NC(=O)c2sc3nc4c(C)cc(C)cc4cc3c2N)n1,-15,38*,1,12,-3,10,-11,-25
Cc1cc(C(=O)Cn2ncc(Cl)c(Cl)c2=O)c(C)n1CC(F)(F)F,27,57*,14,9,32,0,-12,-13
O=C(Cn1ncc(Cl)c(Cl)c1=O)NC(=O)NC1CCCCC1,10,/,/,/,/,/,/,/
CCOc1ccc(NC(=O)CN(C)C(=O)c2ccc(C)o2)cc1OCC,-21,10,0,-13,1,4,/,/
SMILES,ALR inh,NS3 helicase inh,ZTA DNA inh,M18AAP inhibitor,HCV core dimer,EBNA-1 inh,NS3 hel confirm,DNA FID counter
O=C(O)Cc1ccc(N=Nc2c(O)c(C(=O)O)cc3ccccc23)cc1,-28,42*,-17,2,-8,0,64*,-7
CC(=O)c1cc(CCC(=O)NC2CCCCCC2)oc1C,2,5,7,2,10,-2,/,/
Cc1cc(N2C(=O)C(O)=C(C(=O)c3cccs3)C2c2cccc(O)c2)no1 (centres undefined),-1,5,-33,25,1,-14,/,/
Cc1ccc(OCC(=O)NCCNC(=O)c2cnccn2)cc1C,/,20,/,-13,/,/,/,/
Oc1c(Br)cc(Br)cc1/C=N/Nc1ccc(Cl)nn1,/,41*,-24,40*,-3,-4,-21,6
CCN1C(=O)N(CC)c2cccc3cccc1c23,-15,6,3,9,-4,8,/,/
CN(C)c1ccc(/C=N/NC(=O)C(O)(c2ccccc2)c2ccccc2)o1,-2,65*,15,27,7,-6,-31,-31
CC1=NN(C(N)=S)C(=O)C1N=Nc1ccc(Br)cc1 (centres undefined),4,41*,/,12,/,/,-10,11
Cc1cc(OCc2nn[nH]n2)c2c(C)c(Cc3ccccc3)c(=O)oc2c1,34,69*,2,4,9,7,62*,-13
O=C(O)C1CCC(N2C(=O)c3c(Cl)c(Cl)c(Cl)c(Cl)c3C2=O)CC1 (centres undefined),/,5,-7,1,1,-4,/,/
Cc1cc(C)c(C#N)c(N2CCN(c3ccccc3F)CC2)n1,/,-6,2,6,2,-4,/,/
Cc1ccc(CNC(=O)C2CCN(S(=O)(=O)c3c(C)noc3/C=C/c3ccco3)CC2)cc1,-3,63*,-22,3,36,-17,-13,-3
CCOC(=O)c1cc2c(C)n(-c3ccc(OCC)cc3)c(C)c2ccc1=O,20,55*,4,7,25,-1,-12,-9
CC(C)c1c(C(=O)N/N=C2\CCc3ccccc32)nnn1-c1nonc1N,4,0,-6,3,-5,-5,/,/
O=C(CSc1nc2scc(-c3ccco3)c2c(=O)n1-c1ccccc1)NCC1CCCO1 (centres undefined),96*,86*,-11,-50,14,14,15,-45
COc1ccc(N2C(=O)/C(=C/c3cccnc3)NC2=S)cc1,16,7,14,-3,-12,-6,/,/
O=C(NC(Cc1ccccc1)C(=O)N1CCN(c2ccccn2)CC1)c1ccco1 (centres undefined),0,49*,-12,-12,1,6,-11,-17
